Activity calls are given as the source filed them.
Experiments:
Enterococcus faecium [1] = assay: Synergistic antibacterial activity against vancomycin-resistant Enterococcus faecium OEF42 assessed as fractional inhibitory concentration index measured after 24 hrs in presence of curcumin by checkerboard assay; format: functional
Method in brief: (§1)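 FICI was derived from checkerboard MICs. Synergy was defined as FICI ≤ 0.5 and additive as FICI > 0.5−4.0. Where an MIC was not reached, the dilution above the maximum dose was used in the FICI calculation. Experiments were run in triplicate and reported as means.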

Pseudomonas aeruginosa [2] = assay: Synergistic antibacterial activity against Pseudomonas aeruginosa PAO1 assessed as fractional inhibitory concentration index measured after 24 hrs in presence of curcumin by checkerboard assay; format: functional
Method in brief: (§2)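 FICI calculated from combination MICs; ≤0.5 taken as synergy and >0.5–4.0 as additive. Where an MIC was not reached, the dilution above the highest concentration tested was used in the calculation. Run in triplicate and reported as means.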

Enterococcus faecium [3] = assay: Antibacterial activity against vancomycin-resistant Enterococcus faecium OEF65 assessed as reduction in bacterial growth incubated for 24 hrs in presence of curcumin; format: functional
Pseudomonas aeruginosa [4] = assay: Antibacterial activity against Pseudomonas aeruginosa PA14 assessed as reduction in bacterial growth incubated for 24 hrs in presence of curcumin; format: functional
Acinetobacter baumannii [5] = assay: Antibacterial activity against Acinetobacter baumannii NCTC 19606 assessed as reduction in bacterial growth incubated for 24 hrs in presence of curcumin; format: functional
Escherichia coli [6] = assay: Antibacterial activity against Escherichia coli EC2 harboring CTX-M-15 assessed as reduction in bacterial growth incubated for 24 hrs in presence of curcumin; format: functional
Acinetobacter baumannii [7] = assay: Antibacterial activity against Acinetobacter baumannii AB16 harboring OXA-23 clone 2 assessed as reduction in bacterial growth incubated for 24 hrs in presence of curcumin; format: functional
Enterococcus faecium [8] = assay: Synergistic antibacterial activity against vancomycin-resistant Enterococcus faecium OEF65 assessed as fractional inhibitory concentration index measured after 24 hrs in presence of curcumin by checkerboard assay; format: functional; method in brief: as §1
Pseudomonas aeruginosa [9] = assay: Synergistic antibacterial activity against Pseudomonas aeruginosa PA14 assessed as fractional inhibitory concentration index measured after 24 hrs in presence of curcumin by checkerboard assay; format: functional; method in brief: as §2
[10] = tested on: Stenotrophomonas maltophilia; assay: Synergistic antibacterial activity against Stenotrophomonas maltophilia SMB07 assessed as fractional inhibitory concentration index measured after 24 hrs in presence of curcumin by checkerboard assay; format: functional; method in brief: as §2
Staphylococcus aureus [11] = assay: Antibacterial activity against methicillin-resistant Staphylococcus aureus NCTC 12493 assessed as reduction in colony formation at MIC measured up to 24 hrs by time kill assay; format: functional, organism-based; conditions: time hrs <=24
Method in brief: (§3)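 Time-kill in 10 mL Mueller-Hinton 2 broth, 37 °C with continuous agitation, 24 h. Inoculum was a 1/1000 dilution of a 16 h overnight culture, about 10^6 CFU/mL. Single agents at 1× MIC; combination at 1× MIC polymyxin B plus 0.5× MIC curcumin. Samples at 0, 2, 4, 6 and 24 h were serially diluted and plated on IsoSensitest agar for CFU/mL.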

Enterococcus faecalis [12] = assay: Synergistic antibacterial activity against […] Enterococcus faecalis ATCC 29212 assessed as fractional inhibitory concentration index measured after 24 hrs in presence of curcumin by checkerboard assay; format: functional; method in brief: as §1
Acinetobacter baumannii [13] = assay: Synergistic antibacterial activity against Acinetobacter baumannii NCTC 19606 assessed as fractional inhibitory concentration index measured after 24 hrs in presence of curcumin by checkerboard assay; format: functional; method in brief: as §1
Pseudomonas aeruginosa [14] = assay: Antibacterial activity against Pseudomonas aeruginosa ATCC 27853 assessed as log reduction in colony forming units at MIC measured after 6 hrs by time kill assay; format: functional
Method in brief: (§4)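 Time-kill in Mueller-Hinton 2 broth. Inoculum was a 1/1000 dilution of a 16 h overnight culture, about 10^6 CFU/mL, 10 mL per tube. Arms were each agent alone at ×1 MIC, or the combination at ×1 MIC plus ×0.5 MIC partner. Incubated at 37 °C with continuous agitation for 24 h. Samples taken at 0, 2, 4, 6 and 24 h, serially diluted and plated on IsoSensitest agar for CFU counts.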

Acinetobacter baumannii [15] = assay: Antibacterial activity against Acinetobacter baumannii AB14 harboring OXA-23 clone 1 assessed as reduction in bacterial growth incubated for 24 hrs in presence of curcumin; format: functional
Streptococcus pyogenes [16] = assay: Antibacterial activity against Streptococcus pyogenes SPY2 assessed as reduction in bacterial growth incubated for 24 hrs in presence of curcumin; format: functional
[17] = tested on: Stenotrophomonas maltophilia; assay: Synergistic antibacterial activity against Stenotrophomonas maltophilia SMS01 assessed as fractional inhibitory concentration index measured after 24 hrs in presence of curcumin by checkerboard assay; format: functional; method in brief: as §2
Staphylococcus aureus [18] = assay: Antibacterial activity against Staphylococcus aureus ATCC 25923 assessed as reduction in bacterial growth incubated for 24 hrs in presence of curcumin; format: functional
Escherichia coli [19] = assay: Additive antibacterial activity against Escherichia coli NCTC 12241 assessed as fractional inhibitory concentration index measured after 24 hrs in presence of curcumin by checkerboard assay; format: functional
Acinetobacter baumannii [20] = assay: Synergistic antibacterial activity against Acinetobacter baumannii AB14 harboring OXA-23 clone 1 assessed as fractional inhibitory concentration index measured after 24 hrs in presence of curcumin by checkerboard assay; format: functional; method in brief: as §1
Staphylococcus aureus [21] = assay: Synergistic antibacterial activity against vancomycin-intermediate resistant Staphylococcus aureus Mu50 assessed as fractional inhibitory concentration index measured after 24 hrs in presence of curcumin by checkerboard assay; format: functional; method in brief: as §1
Staphylococcus aureus [22] = assay: Bactericidal activity against methicillin-resistant Staphylococcus aureus NCTC 12493 assessed as log reduction in colony forming units at 0.5 fold MIC measured after 24 hrs in presence of polymyxin B at MIC by time kill assay; format: functional; method in brief: as §3
Staphylococcus aureus [23] = assay: Antibacterial activity against Staphylococcus aureus ATCC 25923 assessed as reduction in bacterial growth incubated for 24 hrs in presence of polymyxin B; format: functional
[24] = tested on: Stenotrophomonas maltophilia; assay: Bactericidal activity against Stenotrophomonas maltophilia NCTC […] assessed as log reduction in colony forming units at 0.5 fold MIC measured after 24 hrs in presence of polymyxin B at MIC by time kill assay; format: functional; method in brief: as §4
[25] = tested on: Stenotrophomonas maltophilia; assay: Antibacterial activity against Stenotrophomonas maltophilia SMS01 assessed as reduction in bacterial growth incubated for 24 hrs in presence of polymyxin B; format: functional
[26] = tested on: Stenotrophomonas maltophilia; assay: Bactericidal activity against Stenotrophomonas maltophilia NCTC 102586 assessed as bacterial cell death at 0.5 fold MIC measured after 4 to 6 hrs in presence of polymyxin B at MIC by time kill assay relative to control; format: functional; conditions: time 4-6 hrs; method in brief: as §3
Staphylococcus aureus [27] = assay: Bactericidal activity against methicillin-resistant Staphylococcus aureus NCTC 12493 assessed as bacterial cell death at 0.5 fold MIC measured after 4 to 6 hrs hrs in presence of polymyxin B at MIC by time kill assay relative to control; format: functional; conditions: time 4-6 hrs; method in brief: as §3
Streptococcus pyogenes [28] = assay: Potentiation of polymyxin B-induced antibacterial activity against Streptococcus pyogenes SPY2 assessed as fold reduction in polymyxin B MIC measured after 24 hrs […] checkerboard assay; format: functional
Method in brief: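 Polymyxin B MIC measured alone and in combination with curcumin; fold reduction derived from the two MICs. Experiments run in triplicate and reported as mean values.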

Enterococcus faecalis [29] = assay: Antibacterial activity against […] Enterococcus faecalis ATCC 29212 assessed as reduction in bacterial growth incubated for 24 hrs in presence of polymyxin B; format: functional
Streptococcus pyogenes [30] = assay: Antibacterial activity against Streptococcus pyogenes SPY3 assessed as reduction in bacterial growth incubated for 24 hrs in presence of polymyxin B; format: functional
Enterococcus faecium [31] = assay: Antibacterial activity against vancomycin-resistant Enterococcus faecium OEF42 assessed as reduction in bacterial growth incubated for 24 hrs in presence of polymyxin B; format: functional

In the case of `CC[C@H](C)CCCCC(=O)N[C@@H](CCN)C(=O)N[C@H](C(=O)N[C@@H](CCN)C(=O)N[C@H]1CCNC(=O)[C@H]([C@@H](C)O)NC(=O)[C@H](CCN)NC(=O)[C@H](CCN)NC(=O)[C@H](CC(C)C)NC(=O)[C@@H](Cc2ccccc2)NC(=O)[C@H](CCN)NC1=O)[C@@H](C)O.O=S(=O)(O)O`, the “fractional inhibitory concentration index (FICI)” value (Enterococcus faecium [1]) is reported as 0.094, the “fractional inhibitory concentration index (FICI)” value (Pseudomonas aeruginosa [2]) is reported as 0.031 and the MIC (Enterococcus faecium [3]) is reported as 1.5 µM. For the same compound, the MIC (Pseudomonas aeruginosa [4]) was 0.012 µM, the MIC (Acinetobacter baumannii [5]) was 0.012 µM and the MIC (Escherichia coli [6]) was 0.024 µM. The MIC (Acinetobacter baumannii [7]) was 0.012 µM, the “fractional inhibitory concentration index (FICI)” value (Enterococcus faecium [8]) was 0.281 and the “fractional inhibitory concentration index (FICI)” value (Pseudomonas aeruginosa [9]) was 0.023. The “fractional inhibitory concentration index (FICI)” value [10] was 0.023, the Activity (Staphylococcus aureus [11]) was “inactive” and the “fractional inhibitory concentration index (FICI)” value (Enterococcus faecalis [12]) was 0.251. The “fractional inhibitory concentration index (FICI)” value (Acinetobacter baumannii [13]) was 0.068, the Activity (Pseudomonas aeruginosa [14]) was 2 log10CFU/ml and the MIC (Acinetobacter baumannii [15]) was 0.024 µM. The MIC (Streptococcus pyogenes [16]) was 0.79 µM, the “fractional inhibitory concentration index (FICI)” value [17] was 0.012 and the MIC (Staphylococcus aureus [18]) was 6.1 µM. For the same compound, the “fractional inhibitory concentration index (FICI)” value (Escherichia coli [19]) was 0.52, the “fractional inhibitory concentration index (FICI)” value (Acinetobacter baumannii [20]) was 0.375 and the “fractional inhibitory concentration index (FICI)” value (Staphylococcus aureus [21]) was 0.047.
For `COc1cc(/C=C/C(=O)CC(=O)/C=C/c2ccc(O)c(OC)c2)ccc1O` [CURCUMIN], the Activity (Staphylococcus aureus [22]) was >3 log10CFU/ml, the MIC (Staphylococcus aureus [23]) was 87 µM and the Activity [24] was >3 log10CFU/ml. For the same compound, the MIC [25] was 22 µM, the Activity [26] was 100% and the Activity (Staphylococcus aureus [27]) was 100%. The “fold change (FC)” value (Streptococcus pyogenes [28]) was 3, the MIC (Enterococcus faecalis [29]) was 87 µM and the MIC (Streptococcus pyogenes [30]) was 43 µM. It also gave an MIC (Enterococcus faecium [31]) of 22 µM.
